Laboratory results as given in ChEMBL document CHEMBL3091291, “Synthesis and pharmacological characterization of benzenesulfonamides as dual species inhibitors of human and murine mPGES-1” (Bioorg Med Chem, 2013).
pIC50: −log10 of the molar value. The source made the active and inactive calls. The calls are words filed in the database; no cut-off is given here.

Tests used:
[1] = biological target: T1, Prostaglandin E synthase (Homo sapiens) (UniProt O14684); assay: Inhibition of mPGES-1 in human HeLa cells using PGH2 as substrate assessed as inhibition of IL-1beta/TNFalpha-stimulated PGE2 production at 5 uM preincubated for 30 mins followed by substrate addition measured after 1 min by LC-MS/MS analysis; assay type: cell-based
T1 sequence (whole entry): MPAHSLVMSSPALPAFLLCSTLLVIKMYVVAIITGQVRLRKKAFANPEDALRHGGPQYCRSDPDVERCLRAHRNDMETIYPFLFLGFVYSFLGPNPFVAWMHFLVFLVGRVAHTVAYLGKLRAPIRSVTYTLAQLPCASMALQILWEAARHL
Method in brief: (§1)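 Microsomal fraction from HeLa, NIH-3T3 or RAW 264.7 cells, obtained by sonication and ultracentrifugation, resuspended in 0.1 M KPi pH 7.4 with 2.5 mM reduced GSH. Protein at 0.15 mg/mL (HeLa, NIH) or 0.3 mg/mL (RAW) incubated with compound 30 min on ice. Reaction started with 20 µM PGH₂, stopped after 1 min with FeCl₂/citric acid. PGE₂ quantified by SPE and LC–MS/MS. IC50 from four-parameter logistic fit of increasing concentrations.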

[2] = biological target: T2, Prostaglandin G/H synthase 2 (Homo sapiens) (UniProt P35354); assay: Inhibition of LPS-stimulated COX2 in human whole blood assessed as reduction in PGF2alpha production by measuring remaining activity at 100 uM preincubated for 15 mins followed by LPS addition measured after 24 hrs by LC-MS/MS analysis
T2 sequence (whole entry): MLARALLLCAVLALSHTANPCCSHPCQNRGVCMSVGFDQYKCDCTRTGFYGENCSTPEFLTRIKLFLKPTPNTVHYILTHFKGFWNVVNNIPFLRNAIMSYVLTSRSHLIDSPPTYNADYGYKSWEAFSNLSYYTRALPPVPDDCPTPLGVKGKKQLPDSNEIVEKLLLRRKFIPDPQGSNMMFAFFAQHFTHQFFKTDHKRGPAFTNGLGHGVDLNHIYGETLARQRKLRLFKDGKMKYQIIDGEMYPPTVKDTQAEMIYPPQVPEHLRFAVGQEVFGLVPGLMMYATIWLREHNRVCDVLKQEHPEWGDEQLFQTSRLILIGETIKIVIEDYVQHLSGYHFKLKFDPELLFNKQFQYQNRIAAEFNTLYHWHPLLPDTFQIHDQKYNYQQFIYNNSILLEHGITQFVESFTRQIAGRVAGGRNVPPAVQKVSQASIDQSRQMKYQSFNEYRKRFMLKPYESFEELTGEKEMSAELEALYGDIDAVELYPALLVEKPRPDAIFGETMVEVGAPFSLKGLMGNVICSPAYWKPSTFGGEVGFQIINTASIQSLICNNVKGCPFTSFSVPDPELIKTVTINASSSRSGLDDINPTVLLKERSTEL
Method in brief: (§2)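 Heparinized human whole blood (500 µL) mixed with compound in DMSO, with acetylsalicylic acid added to block COX-1, held 15 min at 37 °C, then stimulated with LPS in autologous plasma to induce COX-2/mPGES-1. After 24 h at 37 °C, samples chilled 5 min on ice; plasma collected, prostaglandins extracted and measured by LC–MS/MS. Remaining activity given relative to vehicle control.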

[3] = biological target: T2, Prostaglandin G/H synthase 2 (Homo sapiens); assay: Inhibition of LPS-stimulated COX2 in human whole blood assessed as reduction in PGE2 production by measuring remaining activity at 100 uM preincubated for 15 mins followed by LPS addition measured after 24 hrs by LC-MS/MS analysis; method in brief: as §2
HeLa = assay: Cytotoxicity against IL-1beta/TNFalpha-stimulated human HeLa cells assessed as cell viability up to 10 uM after 24 hrs by WST-1 assay; assay type: cell-based
Method in brief: (§3)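 HeLa cells seeded at 3 × 10³ per well in medium with 10% FCS, grown 24 h at 37 °C, then stimulated with IL-1b (1 ng/mL) + TNFa (5 ng/mL) and treated at the same time with compound (1, 10, 100 µM) or DMSO for 24 h. WST-1 reagent then added for 90–150 min; absorbance read at 450 nm against 620 nm reference.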

[4] = biological target: T1, Prostaglandin E synthase (Homo sapiens); assay: Inhibition of mPGES-1 in human HeLa cells using PGH2 as substrate assessed as inhibition of IL-1beta/TNFalpha-stimulated PGE2 production at 1 to 10 uM after 24 hrs by LC-MS/MS analysis; assay type: cell-based
Method in brief: (§4)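 HeLa cells (2 × 10⁴ per well) grown 24 h at 37 °C, then given fresh medium with 1 ng/mL IL-1b + 5 ng/mL TNFa (or PBS for unstimulated control) plus compound (1, 10 or 100 µM) or DMSO for 24 h at 37 °C. Supernatant mixed with H₃PO₄, EDTA and deuterated internal standards; PGE₂ measured by SPE and LC–MS/MS.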

[5] = biological target: T3, Polyunsaturated fatty acid 5-lipoxygenase (Homo sapiens) (UniProt P09917); assay: Inhibition of calcium ionophore (A23187)-stimulated human 5-LO assessed as reduction of 5(S)-HETE production by measuring remaining activity at 100 uM preincubated for 15 mins followed by calcium ionophore (A23187) addition measured after 15 mins by LC-MS/MS analysis
T3 sequence (whole entry): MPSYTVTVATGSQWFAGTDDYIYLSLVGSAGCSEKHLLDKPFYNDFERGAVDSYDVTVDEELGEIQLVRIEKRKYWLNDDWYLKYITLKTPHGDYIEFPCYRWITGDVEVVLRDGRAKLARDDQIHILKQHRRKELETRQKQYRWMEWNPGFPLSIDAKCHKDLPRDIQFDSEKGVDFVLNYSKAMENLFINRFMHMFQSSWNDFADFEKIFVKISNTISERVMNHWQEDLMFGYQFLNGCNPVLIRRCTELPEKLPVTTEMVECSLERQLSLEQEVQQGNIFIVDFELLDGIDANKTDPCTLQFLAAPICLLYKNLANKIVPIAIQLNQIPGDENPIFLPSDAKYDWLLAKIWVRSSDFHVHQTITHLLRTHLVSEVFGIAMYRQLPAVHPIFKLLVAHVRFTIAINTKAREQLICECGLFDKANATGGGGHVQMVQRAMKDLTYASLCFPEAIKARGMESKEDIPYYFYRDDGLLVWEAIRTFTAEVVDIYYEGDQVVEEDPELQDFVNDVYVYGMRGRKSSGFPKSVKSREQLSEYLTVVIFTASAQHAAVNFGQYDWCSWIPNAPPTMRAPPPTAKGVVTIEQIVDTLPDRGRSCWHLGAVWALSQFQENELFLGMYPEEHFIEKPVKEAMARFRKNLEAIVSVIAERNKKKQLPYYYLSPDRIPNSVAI
Method in brief: (§5)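 Heparinized human whole blood (500 µL) preincubated with compound 15 min at 37 °C, then stimulated with 20 µM calcium ionophore A23187 in autologous plasma for 15 min at 37 °C. Plasma spiked with deuterated LTB₄ and HETE internal standards, extracted into ethyl acetate, analysed by LC–MS/MS. Inhibition scored when a level fell by 33% or more versus control.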

[6] = Cytotoxicity against IL-1beta/TNFalpha-stimulated human HeLa cells assessed as cell viability at 100 uM after 24 hrs by WST-1 assay; assay type: cell-based; details: IL-1beta/TNFalpha-stimulated HeLa cells, read-out: Activity; method in brief: as §3
[7] = biological target: T1, Prostaglandin E synthase (Homo sapiens); assay: Inhibition of mPGES-1 in human HeLa cells using PGH2 as substrate assessed as inhibition of IL-1beta/TNFalpha-stimulated PGE2 production at 100 uM after 24 hrs by LC-MS/MS analysis; assay type: cell-based; method in brief: as §4
[8] = biological target: T3, Polyunsaturated fatty acid 5-lipoxygenase (Homo sapiens); assay: Inhibition of calcium ionophore (A23187)-stimulated human 5-LO assessed as reduction of LTB4 production by measuring remaining activity at 100 uM preincubated for 15 mins followed by calcium ionophore (A23187) addition measured after 15 mins by LC-MS/MS analysis; method in brief: as §5
[9] = biological target: Prostaglandin G/H synthase 1 (Homo sapiens) (UniProt P23219); assay: Inhibition of COX1 in human whole blood assessed as reduction in PGD2 production by measuring remaining activity at 100 uM after 1 hr by LC-MS/MS analysis
Chain of Prostaglandin G/H synthase 1 (Homo sapiens) (P23219 whole entry): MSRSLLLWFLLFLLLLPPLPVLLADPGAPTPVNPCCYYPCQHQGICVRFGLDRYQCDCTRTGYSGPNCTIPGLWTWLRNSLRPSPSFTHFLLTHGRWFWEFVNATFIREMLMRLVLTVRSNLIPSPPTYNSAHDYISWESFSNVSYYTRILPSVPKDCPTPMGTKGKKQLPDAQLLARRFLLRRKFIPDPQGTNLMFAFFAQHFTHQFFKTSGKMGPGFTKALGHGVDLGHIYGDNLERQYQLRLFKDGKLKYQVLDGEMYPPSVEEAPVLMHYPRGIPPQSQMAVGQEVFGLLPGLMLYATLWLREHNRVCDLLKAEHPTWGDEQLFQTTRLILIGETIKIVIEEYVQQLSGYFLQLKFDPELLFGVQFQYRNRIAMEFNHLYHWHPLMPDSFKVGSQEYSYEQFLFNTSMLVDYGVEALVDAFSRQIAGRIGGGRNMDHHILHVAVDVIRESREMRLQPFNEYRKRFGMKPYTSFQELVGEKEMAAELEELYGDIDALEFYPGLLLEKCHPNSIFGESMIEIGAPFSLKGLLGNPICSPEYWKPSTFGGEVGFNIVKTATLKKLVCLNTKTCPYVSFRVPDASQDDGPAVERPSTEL

[10] = biological target: Prostaglandin G/H synthase 1 (Homo sapiens) (UniProt P23219); assay: Inhibition of COX1 in human whole blood assessed as reduction in TXB2 production by measuring remaining activity at 100 uM after 1 hr by LC-MS/MS analysis
[11] = biological target: T4, Prostaglandin E synthase (Mus musculus) (UniProt Q9JM51); assay: Inhibition of mPGES-1 in mouse RAW264.7 cells using PGH2 as substrate assessed as inhibition of LPS-stimulated PGE2 production at 5 uM preincubated for 30 mins followed by substrate addition measured after 1 min by LC-MS/MS analysis; assay type: cell-based; method in brief: as §1
T4 sequence (whole entry): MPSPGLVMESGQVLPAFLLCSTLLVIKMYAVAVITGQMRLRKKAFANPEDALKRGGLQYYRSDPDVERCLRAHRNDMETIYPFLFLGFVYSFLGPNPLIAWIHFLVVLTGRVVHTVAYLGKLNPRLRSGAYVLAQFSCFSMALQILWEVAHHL

Prostaglandin E synthase = biological target: T5, Prostaglandin E synthase (Homo sapiens, UniProt O14684); assay: Inhibition of mPGES-1 in human HeLa cells using PGH2 as substrate assessed as inhibition of IL-1beta/TNFalpha-stimulated PGE2 production preincubated for 30 mins followed by substrate addition measured after 1 min by LC-MS/MS analysis; assay type: cell-based; method in brief: as §1
T5 sequence (O14684 whole entry): T1 sequence (whole entry)

[12] = biological target: T4, Prostaglandin E synthase (Mus musculus); assay: Inhibition of mPGES-1 in Swiss mouse NIH/3T3 cells using PGH2 as substrate assessed as inhibition of IL-1beta/TNFalpha-stimulated PGE2 production at 5 uM preincubated for 30 mins followed by substrate addition measured after 1 min by LC-MS/MS analysis; assay type: cell-based; method in brief: as §1

Row | inhibition [1] [%] | Compound | further results
1 | 6 | COc1ccc(CN(Cc2cccc(C#N)c2)S(=O)(=O)c2ccc(C(=O)O)cc2)cc1 | 
2 | 51.4 | O=C(O)c1ccc(S(=O)(=O)N(Cc2ccccc2)Cc2ccccc2)cc1 | 
3 | 1 | N#Cc1ccc(S(=O)(=O)N(Cc2ccccc2)Cc2ccc(Oc3ccccc3)cc2)cc1 | 
4 | 17.4 | O=C(O)c1ccc(CN(Cc2ccccc2)Cc2ccccc2)cc1 | 
5 | 73 | O=C(O)c1ccc(S(=O)(=O)N(CCCc2ccccc2)Cc2ccccc2)cc1 | Activity [2]: 129%; Activity [3]: 68%
6 | 48.4 | O=C(O)c1ccc(S(=O)(=O)N(Cc2ccc(Cl)cc2)CC2CCCCC2)cc1 | 
7 | < 0 | COc1ccc(CN(Cc2ccc(C#N)cc2)S(=O)(=O)c2ccc(C(=O)O)cc2)cc1 | 
8 | < 0 | CCN(Cc1ccccc1)S(=O)(=O)c1ccc(C(=O)O)cc1 | 
9 | 76 | O=C(O)c1ccc(S(=O)(=O)N(Cc2ccc(-c3ccccc3)cc2)CC2CCCCC2)cc1 | Activity [2]: 117%; inhibition [11]: 44.4%; Activity [5]: 75.9%; pIC50 (Prostaglandin E synthase): 6.10; Activity [3]: 69.7%; Activity [8]: 75.7%; inhibition [12]: 51.9%
10 | 6.2 | O=S(=O)(c1cccc(Cl)c1)N(Cc1ccccc1)Cc1ccccc1 | 
11 | 34.1 | N#Cc1ccc(S(=O)(=O)N(Cc2ccccc2)Cc2ccccc2)cc1 | 
12 | 26.4 | O=C(O)c1ccc(S(=O)(=O)N(Cc2ccccc2)c2ccccc2)cc1 | 

More lines, now with the values behind:

Row | Compound | inhibition [1] [%] | further results
13 | COc1ccc(CN(Cc2nc(C)cs2)S(=O)(=O)c2ccc(C(=O)O)cc2)cc1 | 2.9 | 
14 | O=S(=O)(c1ccc(Cl)cc1)N(Cc1ccccc1)Cc1ccccc1 | < 0 | 
15 | O=C(O)c1ccc(S(=O)(=O)N(CCc2ccccc2)Cc2ccccc2)cc1 | 57 | Activity [2]: 117%; Activity [3]: 83.3%
16 | CCCCN(Cc1ccccc1)S(=O)(=O)c1ccc(C(=O)O)cc1 | 19.1 | Activity (HeLa): Non-toxic; inhibition [4]: inactive; Activity [2]: 117%; Activity [5]: 121%; viability at 24 h, 100 µM [6]: 50%; inhibition [7]: Active; Activity [3]: 62.8%; Activity [8]: 124%; Activity [9]: 73.4%; Activity [10]: 97.8%
17 | O=S(=O)(c1ccccc1Cl)N(Cc1ccccc1)Cc1ccccc1 | < 0 | 
18 | O=S(=O)(c1ccc(C(F)(F)F)cc1)N(Cc1ccccc1)Cc1ccccc1 | 11.9 | 
19 | O=C(O)c1ccc(S(=O)(=O)N2CCN(c3ccccc3)CC2)cc1 | 58.7 | 
20 | O=C(O)c1cccc(S(=O)(=O)N(Cc2ccccc2)Cc2ccccc2)c1 | 35.8 | 
21 | O=S(=O)(c1ccc(F)cc1)N(Cc1ccccc1)Cc1ccccc1 | < 0 | 
22 | Cc1ccc(-c2cc(C(F)(F)F)nn2-c2ccc(S(N)(=O)=O)cc2)cc1 [CELECOXIB] |  | Activity (HeLa): Non-toxic; inhibition [4]: inactive; viability at 24 h, 100 µM [6]: 50%; inhibition [7]: Active
23 | CCN(c1ccccc1)S(=O)(=O)c1ccc(C(=O)O)cc1 | < 0 | 
24 | O=C(O)c1ccc(S(=O)(=O)N(Cc2ccc(Oc3ccccc3)cc2)CC2CCCCC2)cc1 | 79.2 | 
25 | COc1ccc(CN(Cc2ccsc2)S(=O)(=O)c2ccc(C(=O)O)cc2)cc1 | 11.9 | 
26 | CCCCN(c1ccccc1)S(=O)(=O)c1ccc(C(=O)O)cc1 | < 0 | 
27 | COc1ccc(CN(Cc2ccoc2)S(=O)(=O)c2ccc(C(=O)O)cc2)cc1 | 14.2 | 
